Assays:
[1] = Plasma protein binding in mouse at 5 and 20 uM for 6 hrs by LC-MS/MS analysis; assay type: ADME, cell-free; conditions: read-out: PPB
In short: (§1)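 Equilibrium dialysis: plasma fortified in triplicate (5 and 20 µM rat and mouse; 10 µM human) on donor side, PBS on receiver side; 37°C, 200 rpm, 6 h; both sides by LC-MS/MS.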

[2] = Cmax in R6/2 mouse at 7.5 mg/kg/day, po; assay type: ADME, organism-based; design: dose 7.5 mg/kg/day, route oral; conditions: in vivo
[3] = Oral bioavailability in C57BL/6N mouse at 0.05 mg/kg administered via gavage by LC-MS/MS analysis; assay type: ADME, organism-based; conditions: in vivo
In short: (§2)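 Male C57BL/6N mice dosed by oral gavage (10 mL/kg) as fine suspensions in 10% hydroxypropyl-β-cyclodextrin in 50 mM phosphate buffer pH 7; dose formulations verified by LC-MS/MS. Plasma analysed by LC-MS/MS; composite non-compartmental parameters from mean concentrations (n=3 per time point), C0 set to zero. %F = dose-normalised po AUCinf over dose-normalised iv AUCinf, only within linear range.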

[4] = Half life in C57BL/6N mouse at 5 mg/kg, iv administered as single dose by LC-MS/MS analysis; assay type: ADME, organism-based; design: dose 5 mg/kg, route intravenous; conditions: in vivo
In short: (§3)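 Single intravenous bolus of 5 mg/kg to male C57BL/6N mice, given as a filtered 1 mg/mL solution in DMSO:PEG400:water 10:50:40 (v/v). Plasma was extracted in acidified acetonitrile with diclofenac as internal standard and analysed by UPLC-MS/MS. Non-compartmental analysis used mean concentrations (n=3 per time point), with C0 back-extrapolated from the first two samples. AUCinf = AUClast + Ct/kel.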

[5] = Plasma protein binding in human at 10 uM for 6 hrs by LC-MS/MS analysis; assay type: ADME, cell-free; conditions: read-out: PPB; in short: as §1
[6] = Plasma protein binding in rat at 5 and 20 uM for 6 hrs by LC-MS/MS analysis; assay type: ADME, cell-free; conditions: read-out: PPB; in short: as §1
[7] = target: Kynurenine 3-monooxygenase (Mus musculus, UniProt Q91WN4); assay: Inhibition of C57BL/6J mouse KMO assessed as 3-hydroxykynurenine formation preincubated for 5 mins using 100 uM kynurenine as substrate by LC-MS/MS analysis in presence of 3 mg/ml plasma protein
Kynurenine 3-monooxygenase (Mus musculus, UniProt Q91WN4), sequence (Q91WN4 whole entry): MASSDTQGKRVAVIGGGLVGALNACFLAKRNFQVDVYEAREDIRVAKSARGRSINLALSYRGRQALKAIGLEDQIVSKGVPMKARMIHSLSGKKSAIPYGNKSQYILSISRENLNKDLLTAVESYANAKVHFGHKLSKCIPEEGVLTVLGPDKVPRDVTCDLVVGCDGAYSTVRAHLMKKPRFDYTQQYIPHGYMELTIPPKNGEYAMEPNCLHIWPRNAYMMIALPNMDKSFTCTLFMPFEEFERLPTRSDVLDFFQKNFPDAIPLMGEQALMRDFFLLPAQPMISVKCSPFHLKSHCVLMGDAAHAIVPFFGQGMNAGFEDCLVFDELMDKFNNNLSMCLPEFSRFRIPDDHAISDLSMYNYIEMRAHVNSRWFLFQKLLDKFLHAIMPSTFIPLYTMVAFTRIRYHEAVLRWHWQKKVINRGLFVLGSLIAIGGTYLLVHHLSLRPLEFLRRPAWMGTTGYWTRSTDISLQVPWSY
In short: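 Liver mitochondrial KMO (mouse C57 BL/6J or human), 0.3 mg protein/mL in 100 mM potassium phosphate pH 7.4, 200 µM NADPH, NADPH-regenerating system, plus 3 mg/mL plasma protein. Compound pre-incubated 5 min at 25°C; 100 µM kynurenine started reaction for 40 min (mouse) or 60 min (human); TCA stop; 3-hydroxykynurenine by LC-MS/MS. IC50 from 8-point 3-fold series, triplicates, n≥2.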

[8] = Tmax in C57BL/6N mouse at 0.05 mg/kg, po administered via gavage by LC-MS/MS analysis; assay type: ADME, organism-based; design: dose 0.05 mg/kg, route oral; conditions: in vivo; in short: as §2
[9] = Cmax in C57BL/6N mouse at 0.05 mg/kg, po administered via gavage by LC-MS/MS analysis; assay type: ADME, organism-based; design: dose 0.05 mg/kg, route oral; conditions: in vivo
In short: (§4)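 Male C57BL/6N mice were dosed by oral gavage at 10 mL/kg with a fine suspension in 10% hydroxypropyl-β-cyclodextrin in 50 mM phosphate buffer, pH 7. Plasma was taken at non-serial time points (n=3 per time point), extracted with 0.1% formic acid in acetonitrile containing diclofenac as internal standard, and quantified by UPLC-MS/MS. Composite non-compartmental parameters came from mean concentrations; AUClast by linear trapezoid, kel from at least three terminal points.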

[10] = tested on: Mus musculus; assay: Dose normalised Cmax in C57BL/6N mouse at 10 mg/kg, po administered via gavage containing <0.4% Ro-61-8048 by LC-MS/MS analysis; assay type: ADME, organism-based; design: dose 10 mg/kg, route oral; conditions: in vivo; in short: as §4
[11] = Half life in simulated gastric fluid of pH 1.2 at 10 uM after 2 and 4 hrs by LC-UV analysis; assay type: ADME
In short: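 Compound at 10 µM was shaken at about 25 °C in simulated gastric fluid (2 g/L NaCl, 3.2 g/L pepsin, 0.7% HCl, pH 1.2) and in pepsin-free gastric buffer. Aliquots were taken at 0, 2 and 4 h, diluted into DMSO, and analysed immediately by LC-UV at 254 nm.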

[12] = tested on: Mus musculus; assay: Dose normalised AUC in C57BL/6N mouse at 5 mg/kg, iv administered as single dose containing <0.4% Ro-61-8048 by LC-MS/MS analysis; assay type: ADME, organism-based; design: dose 5 mg/kg, route intravenous; conditions: in vivo; in short: as §3
[13] = target: Kynurenine 3-monooxygenase (Homo sapiens, UniProt O15229); assay: Inhibition of KMO (unknown origin)
Kynurenine 3-monooxygenase (Homo sapiens, UniProt O15229), sequence (O15229 whole entry): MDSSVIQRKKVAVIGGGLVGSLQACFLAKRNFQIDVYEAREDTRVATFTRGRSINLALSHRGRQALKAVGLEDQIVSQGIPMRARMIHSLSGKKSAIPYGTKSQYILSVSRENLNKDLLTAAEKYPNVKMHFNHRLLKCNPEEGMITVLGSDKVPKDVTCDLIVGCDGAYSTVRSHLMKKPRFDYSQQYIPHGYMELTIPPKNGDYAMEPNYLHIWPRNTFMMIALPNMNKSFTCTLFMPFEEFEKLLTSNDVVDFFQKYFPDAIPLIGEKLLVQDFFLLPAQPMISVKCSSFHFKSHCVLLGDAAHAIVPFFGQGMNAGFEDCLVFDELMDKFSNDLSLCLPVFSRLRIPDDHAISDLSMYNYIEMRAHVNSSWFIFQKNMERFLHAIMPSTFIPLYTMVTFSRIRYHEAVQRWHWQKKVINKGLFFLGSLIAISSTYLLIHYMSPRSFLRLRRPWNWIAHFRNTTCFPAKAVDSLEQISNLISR

[14] = Plasma clearance in C57BL/6N mouse at 5 mg/kg, iv administered as single dose containing <0.4% Ro-61-8048 by LC-MS/MS analysis; assay type: ADME, organism-based; design: dose 5 mg/kg, route intravenous
In short: (§5)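 Male C57BL/6N mice given 5 mg/kg iv bolus (1 mg/mL, DMSO:PEG400:water 10:50:40, filtered); dosed material carried Ro-61-8048 as impurity, which was also quantified in plasma. LC-MS/MS after acetonitrile/formic acid extraction; composite non-compartmental analysis of mean concentrations (n=3 per time point), C0 back-extrapolated, kel from ≥3 terminal points.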

[15] = tested on: Liver; assay: Metabolic stability in mouse liver microsomes assessed as intrinsic clearance at 1 uM after 5 to 40 mins by LC-MS/MS analysis
[16] = Oral bioavailability in C57BL/6N mouse treated with JM6 (containing <0.4% Ro-61-8048) at 9 mg/kg and Ro-61-8048 at 1 mg/kg drugs administered via gavage by LC-MS/MS analysis; assay type: ADME, organism-based; conditions: in vivo; in short: as §2
[17] = tested on: Mus musculus; assay: AUC(infinity) in C57BL/6N mouse at 10 mg/kg, po administered via gavage containing <0.4% Ro-61-8048 by LC-MS/MS analysis; assay type: ADME, organism-based, Plasma; design: time infinity, dose 10 mg/kg, route oral; conditions: in vivo; in short: as §4
[18] = Mean residence time in C57BL/6N mouse at 5 mg/kg, iv administered as single dose containing <0.4% Ro-61-8048 by LC-MS/MS analysis; assay type: ADME, organism-based; design: dose 5 mg/kg, route intravenous; conditions: in vivo; in short: as §5
[19] = tested on: Mus musculus; assay: Half life in C57BL/6N mouse at 10 mg/kg, po administered via gavage containing <0.4% Ro-61-8048 by LC-MS/MS analysis; assay type: ADME, organism-based; design: dose 10 mg/kg, route oral; conditions: in vivo; in short: as §4
[20] = AUC(infinity) in C57BL/6N mouse at 5 mg/kg, iv administered as single dose containing <0.4% Ro-61-8048 by LC-MS/MS analysis; assay type: ADME, organism-based; design: time infinity, dose 5 mg/kg, route intravenous; conditions: plasma; in short: as §3

Work on `COc1ccc(S(=O)(=O)Nc2nc(-c3cccc([N+](=O)[O-])c3)cs2)cc1OC` yielded a fraction unbound at 6 h [1] of under 0.01, a Cmax [2] of 280 nM and a bioavailability [3] of 70%. It also gave a half-life [4] of 390 min, a fraction unbound at 6 h, 10 µM [5] of under 0.01 and a fraction unbound at 6 h [6] of under 0.01. It also gave an IC50 [7] of at least 12 µM, a Tmax [8] of 30 min and a Cmax [9] of 550 nM.

In the case of `COc1ccc(S(=O)(=O)Nc2nc(-c3cccc([N+](=O)[O-])c3)c(CN3CCCCC3)s2)cc1OC`, the Cmax/dose [10] is reported as 110 nM, the half-life at 10 µM [11] is reported as over 1080 min and the AUC/dose [12] is reported as 1000 nM·kg·h/mg. For the same compound, the IC50 [13] was 4 µM, the clearance [14] was 31.7 mL/min/kg and the CLH [15] was 220 µL/min/mg. The bioavailability [16] was 7.8%, the AUC [17] was 1.1 µM·h and the MRT [18] was 12 min. It also gave a t1/2 [19] of 66 min and an AUC(0-inf) [20] of 5.2 µM·h.
